This note sets out measurements from ChEMBL document CHEMBL4706717, “Covalent Occlusion of the RORγt Ligand Binding Pocket Allows Unambiguous Targeting of an Allosteric Site” (ACS Med Chem Lett, 2021).

The target in assay [1] is T1, Nuclear receptor ROR-gamma (Homo sapiens, UniProt P51449).
T1 sequence (P51449 whole entry): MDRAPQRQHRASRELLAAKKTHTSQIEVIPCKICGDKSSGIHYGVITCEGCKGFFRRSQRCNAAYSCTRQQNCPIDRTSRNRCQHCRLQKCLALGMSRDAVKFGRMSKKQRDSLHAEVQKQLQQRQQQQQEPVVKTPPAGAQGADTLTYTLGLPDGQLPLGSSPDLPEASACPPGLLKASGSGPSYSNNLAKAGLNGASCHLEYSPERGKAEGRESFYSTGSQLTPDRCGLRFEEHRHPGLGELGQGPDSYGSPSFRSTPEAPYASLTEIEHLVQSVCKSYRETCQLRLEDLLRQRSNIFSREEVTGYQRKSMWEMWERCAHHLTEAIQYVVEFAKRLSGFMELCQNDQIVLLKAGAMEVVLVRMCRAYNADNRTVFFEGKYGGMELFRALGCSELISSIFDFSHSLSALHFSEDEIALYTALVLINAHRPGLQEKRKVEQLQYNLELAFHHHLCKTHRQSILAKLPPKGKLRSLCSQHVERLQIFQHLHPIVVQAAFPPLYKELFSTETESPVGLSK
Briefly: Orthosteric inverse agonist activity at recombinant human N-terminal His6-tagged RORgammat ligand binding domain (265 to 518 residues) expressed in Escherichia coli BL21 (DE3) assessed as reduction in coactivator, N-terminal biotinylated SRC-1 box2 peptide recruitment incubated for 60 mins by TR-FRET assay. A general note: Time-resolved FRET reads energy transfer from a long-lived donor to a nearby acceptor.

The target in assay [2] is T2, Peroxisome proliferator-activated receptor gamma (Homo sapiens) (UniProt P37231).
T2 sequence (whole entry): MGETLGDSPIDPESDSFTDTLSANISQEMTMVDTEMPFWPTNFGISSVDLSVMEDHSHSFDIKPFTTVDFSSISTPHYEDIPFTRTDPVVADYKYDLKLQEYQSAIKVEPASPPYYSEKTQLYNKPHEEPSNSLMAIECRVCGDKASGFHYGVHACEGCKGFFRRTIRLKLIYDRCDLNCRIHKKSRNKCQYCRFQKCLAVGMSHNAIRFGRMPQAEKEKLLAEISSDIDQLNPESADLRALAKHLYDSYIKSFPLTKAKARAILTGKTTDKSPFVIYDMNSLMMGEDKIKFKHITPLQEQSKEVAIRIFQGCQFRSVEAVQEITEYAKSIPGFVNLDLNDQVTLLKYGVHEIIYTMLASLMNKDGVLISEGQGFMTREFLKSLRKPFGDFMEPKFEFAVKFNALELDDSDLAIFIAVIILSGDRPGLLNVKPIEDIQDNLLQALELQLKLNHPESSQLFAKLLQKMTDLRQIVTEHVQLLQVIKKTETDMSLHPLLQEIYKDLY
Briefly: Binding affinity to PPARgamma (unknown origin).

The target in assay [3] is T3, Nuclear receptor ROR-gamma (Homo sapiens) (UniProt P51449).
T3 sequence (whole entry): T1 sequence (P51449 whole entry)
Briefly: Orthosteric agonist activity at 2-chloro-5-nitro-N-o-tolylbenzamide-ligated recombinant human N-terminal His6-tagged RORgammat ligand binding domain (265 to 518 residues) expressed in Escherichia coli BL21 (DE3) assessed as increase in coactivator, N-terminal biotinylated SRC-1 box2 peptide recruitment in presence of 2-chloro-5-nitro-N-o-tolylbenzamide incubated for 60 mins by TR-FRET assay. The gist of the method:
(§1)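 Dose response: probe and His6-RORγt LBD (265-518, 20 μM) co-titrated (1.4x series, top 10 eq, 200 μM) in pH 5.8 TRIS/NaCl/CHAPS/BSA buffer overnight (4°C or RT per compound). Then 100 nM LBD, 100 nM biotin-SRC-1 box2, Tb anti-His, d2-streptavidin in HEPES pH 7.5, 150 mM NaCl, 5 mM DTT, 0.1% BSA, 0.1 mM CHAPS, 1% DMSO; top probe 1 μM; 60 min RT; 665/620 nm ratio; four-parameter fit; triplicate, ≥2 experiments.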

The target in assay [4] is T3, Nuclear receptor ROR-gamma (Homo sapiens). Description: Orthosteric agonist activity at 2-chloro-N-(2,6-dimethylphenyl)-5-nitrobenzamide-ligated recombinant human N-terminal His6-tagged RORgammat ligand binding domain (265 to 518 residues) expressed in Escherichia coli BL21 (DE3) assessed as increase in coactivator, N-terminal biotinylated SRC-1 box2 peptide recruitment in presence of 2-chloro-N-(2,6-dimethylphenyl)-5-nitrobenzamide incubated for 60 mins by TR-FRET assay. The gist of the method:
as §1

The target is the same in assay [5]. Description: Orthosteric agonist activity at 2-chloro-5-nitro-N-(2-(trifluoromethyl)phenyl)benzamide-ligated recombinant human N-terminal His6-tagged RORgammat ligand binding domain (265 to 518 residues) expressed in Escherichia coli BL21 (DE3) assessed as increase in coactivator, N-terminal biotinylated SRC-1 box2 peptide recruitment in presence of 2-chloro-5-nitro-N-(2-(trifluoromethyl)phenyl)benzamide incubated for 60 mins by TR-FRET assay. The gist of the method: as §1

The target is the same in assay [6]. Description: Orthosteric agonist activity at GW9662-ligated recombinant human N-terminal His6-tagged RORgammat ligand binding domain (265 to 518 residues) expressed in Escherichia coli BL21 (DE3) assessed as increase in coactivator, N-terminal biotinylated SRC-1 box2 peptide recruitment in presence of GW9662 incubated for 60 mins by TR-FRET assay. The gist of the method: as §1

The species named for another assay is Homo sapiens. Description: Binding affinity to recombinant human N-terminal His6-tagged RORgammat ligand binding domain (265 to 507 residues) Cys320Ala mutant expressed in Escherichia coli BL21 (DE3) incubated for overnight by Q-TOF-MS analysis. The gist of the method:
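Ligation of His6-RORγt LBD (residues 265-507, used for mutagenesis work) at 20 μM with 5-10 eq probe in 50 mM TRIS (pH 5.3-5.8), 50 mM NaCl, 5 mM CHAPS, 0.1% BSA, continuous mixing overnight at 4°C or RT; LC-MS Q-TOF, deconvoluted spectra; percent ligation from ratio of mass peaks.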

The target of assay [7] is T3, Nuclear receptor ROR-gamma (Homo sapiens). As to conditions: filed as inverse agonist, dose 10.0 µM.
Assay [8] shares this target. The following applies: filed as inverse agonist, dose 10.0 µM. The source holds these as a separate data set.

The structures appear in SMILES notation. pIC50: −log10 of the molar value. The source made the active and inactive calls. The calls are words filed in the database; no cut-off is given here.

As to `Cc1ccccc1NC(=O)c1cc([N+](=O)[O-])ccc1Cl`, the pIC50 in assay [1] was 7.11. Also, the result in [2] was Active. On to `O=C(c1cc([N+](=O)[O-])ccc1Cl)n1cccc1`, for which the result in assay [2] was inactive.

As for `CC(C)CCC[C@@H](C)[C@H]1CC[C@H]2[C@@H]3CC=C4C[C@@H](O)CC[C@]4(C)[C@H]3CC[C@]12C`, the result in assay [3], in assay [4], in assay [5] and in assay [6] was inactive. Regarding `O=C(Nc1ccccc1)c1cc([N+](=O)[O-])ccc1Cl`, the pIC50 in assay [1] was 7.07. In addition, in the assay filed under Homo sapiens, the result was inactive. As for `Cc1ccc(NC(=O)c2cc([N+](=O)[O-])ccc2Cl)cc1`, in assay [2], the result was Active. In the case of `O=C(O)c1ccc(NCc2c(-c3c(Cl)cccc3C(F)(F)F)noc2-c2cc[nH]c2)cc1`, in assay [7], the ΔTm was found to be 2.1 °C. As for `C=CCNC(=O)c1cc([N+](=O)[O-])ccc1Cl`, in assay [2], the outcome was Active. On the same count and under the same terms, under `O=C(Nc1ccc([N+](=O)[O-])cc1)c1cc([N+](=O)[O-])ccc1Cl` stands “Active”; under `O=C(NCc1ccccc1)c1cc([N+](=O)[O-])ccc1Cl`, “Active”. `O=C(Nc1ccsc1)c1cc([N+](=O)[O-])ccc1Cl`: the pIC50 in [1] is 6.91. Also, the result in [2] was Active. With `C[C@H]1O[C@@H](O[C@H]2[C@@H](O)C[C@H](O[C@H]3[C@@H](O)C[C@H](O[C@H]4CC[C@@]5(C)[C@H](CC[C@@H]6[C@@H]5C[C@@H](O)[C@]5(C)[C@@H](C7=CC(=O)OC7)CC[C@]65O)C4)O[C@@H]3C)O[C@@H]2C)C[C@H](O)[C@@H]1O`, in assay [8], the ΔTm was -0.2 °C. On to `O=C(NC1CCCCC1)c1cc([N+](=O)[O-])ccc1Cl`, for which the outcome in [2] was Active.

In the case of `Cc1cccc(NC(=O)c2cc([N+](=O)[O-])ccc2Cl)c1`, the outcome in [2] was Active. Consider `O=C(Nc1ccccc1)c1cc(Cl)ccc1[N+](=O)[O-]`, for which the outcome in [2] was inactive. Take `CC(C)NC(=O)c1cc([N+](=O)[O-])ccc1Cl`: the result in [2] was Active.

Take `COc1ccc(NC(=O)c2cc([N+](=O)[O-])ccc2Cl)cc1`: the result in assay [2] was Active.

The pIC50 is the IC50 on a negative log10 scale, so that one unit is a factor of ten. As usually defined, the ΔTm is the shift of the melting midpoint relative to a reference.
